This data set deals with MS2 coat protein. Kind of data set: apparent Kd, MS2 coat protein; higher = weaker binding; RNA-MaP array; FMN 200 µM where present. In short, it runs like this:
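Designs were transcribed by stalled E. coli RNA polymerase on Illumina sequencing-chip clusters. They were titrated with SNAP-549-labelled MS2 coat protein from 0.7 or 1.5 nM, doubling to 3 µM, without and then with constant ligand. Buffer: 100 mM Tris-HCl pH 7.5, 80 mM KCl, 4 mM MgCl2, BSA, DTT, yeast tRNA, Tween-20. Green signal was normalised to red-channel RNA signal and control-cluster median Fmax. Apparent Kd is the median of filtered per-cluster binding-curve fits.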

Setting [1] is: designed as: OFF switch for flavin mononucleotide, no ligand.
Where [2] appears, read: ligand present: flavin mononucleotide, designed as: OFF switch for flavin mononucleotide.
[3] abbreviates: designed as: ON switch for flavin mononucleotide, no ligand.
[4] abbreviates: ligand present: flavin mononucleotide, designed as: ON switch for flavin mononucleotide.

Usually apparent Kd stands for the concentration giving half-maximal binding under the conditions of the assay. For the sequence “GAGUUGAAGUUAGGAUAUUGGAUAGGGACGGAAUAAGAAGGAGCAAGACAUGAGGAUCACCCAUGUGUAGAAGAAGAGAUCCUC”, the “apparent Kd” value reads like this: under setting [1], 352 nM; under setting [2], 227 nM.
The matching figures for “AUUAUUGGCUAAGGAUAUGGAUACAUGAGGAUCACCCAUGUAUUUUUUGUGAUCAUAUAAAUGAUCCAGAAGGUAGCUGUUUAU”: 23.1 nM and 70.1 nM.
For “GCACGGUAAGUGAGGAUAUACCUCUGGAUACAGAGGUAGAAGGCACAUGAGGAUCACCCAUGUCCUAGCCGUGC”, the “apparent Kd” value was 36.7 nM under setting [1] and 271 nM under setting [2].
As to “GUUAACGCAUGAGGAUAUGCUCGCAUUUCAAGAGCAGAAGGUAUGUCUAUAGACAUGAGGAUCACCCAUGUAUUUAUCAUUGAA”, the “apparent Kd” value came out at 245 nM under setting [3] and 39.6 nM under setting [4].
Regarding “GUCCUUUCUGAGGAUAUUAUUUUUUUCGAUUGAUAAGAAGGCAGUACAUGAGGAUCACCCAUGUGGGUUGUCUG”, the “apparent Kd” value under setting [1] amounted to 26.8 nM and the “apparent Kd” value under setting [2] was 28.3 nM.
In the case of “AGGAGACAUGAGGAUCACCCAUGUGCACGGUGAAGAGGAUAUGUGCGUGGAGAGACACGGACAGAAGGCUUAAGAA”, the “apparent Kd” value is, setting by setting: under setting [3], 65.3 nM; under setting [4], 33 nM.
With “CAGUACUGAGGAUAUACAUGAGGAUCACCCAUGUGGUCCAGCUAGGAAACUAGCACGUGUAGAAGGCAGUACUG”, the “apparent Kd” value reads like this: under setting [1], 36.1 nM; under setting [2], 56.5 nM.
For “AUUUGACAUGAGGAUCACCCAUGUGAGGAUAUCGUUAUUUACUUUGUUUAUAGUAUCUCGAGAAGGCACAUUUG”, the “apparent Kd” value by setting is: under setting [1], 63.3 nM; under setting [2], 220 nM.
The matching figures for “GGUCUACAUGAGGAUCACCCAUGUAAGGAUAUCGUCACUGGAGCUUCGGCUCCAGUGACGAGAAGGUACGUAAU”: 31.7 nM and 33.7 nM.
“CCACGUCACAUGAACAUGAGGAUCACCCAUGUAAAUUCUCAUGAGGAUAUGGAUCCUAAUUGGAUCCAGAAGGCGUGGACGUGG”: the “apparent Kd” value is 1070 nM under setting [3] and 461 nM under setting [4].
The matching figures for “UCAUUUAUUACAGGAUAUGUUAGUAUACAGUUGUUUGGUUAUUACAUAAUAACAGAAGGGUAGAACAUGAGGAUCACCCAUGUA”: 244 nM and 113 nM.
As to “AACAAACGCCUAGGAUAUCAUACUCGAGCGGUCUGAGAAGGAGGCAAGCUUGGGUCCUCAGCACAUGAGGAUCACCCAUGUAAG”, the “apparent Kd” value by setting is: under setting [1], 303 nM; under setting [2], 57.2 nM.
In the case of “GAGCGAAAGCUCAAUGUCGAUAGCAGAAGGACAUCCUUUAACAUGAAAACAUGAGGAUCACCCAUGUAGGAUAUGCUAUCGACU”, the “apparent Kd” value amounted to 6.66 nM under setting [1] and 7.92 nM under setting [2].
The matching figures for “UUAUUAUAUGUAGGAUAUGCGUAUUAUUGUUAUGCAGAAGGACAUGAGGAUCACCCAUGUAUAUUAUUGUUGUAUAUUAUAUAU”: 23.5 nM and 43 nM.
Turning to “UCAUAUAAACAAGGAUAUCAAUUAUUUACACAUCCUACAUGAGGAUCACCCAUGUUUUAAUAUUUUGAGAAGGUGUAAUGUCGG”, the “apparent Kd” value runs as follows: under setting [3], 24 nM; under setting [4], 29.9 nM.
For “AACGAAGAGGAGAAGGGUGAUGGGUCCUCAUGACCCGGAGGGCCGCGGCACAGGAUAUCCAUGUCACAUGAGGAUCACCCAUGU”, the “apparent Kd” value reads like this: under setting [3], 123 nM; under setting [4], 18.5 nM.
Regarding “AAGAUCCCUGUUAGGAUAUAGAGAUCGCCUGGGUCCUAGAAGGAACAUGAGGAUCACCCAUGUGACGUAUAUGU”, the “apparent Kd” value reads like this: under setting [1], 100 nM; under setting [2], 228 nM.
For the sequence “ACCACGUCAGCGAUAUGAUCGAGAGAUCAUGUCGCUGAAUUUAGAAGGACAUGAGGAUCACCCAUGUAGGAUAUGGGUCGUGGA”, the “apparent Kd” value amounted to 39.1 nM under setting [3] and 11.8 nM under setting [4].
Turning to “GCAUGUUAUGUCAGGAUAUACCUAUGGAUACAUAGGUAGAAGGGACAUGAGGAUCACCCAUGUCCUAACCAUGC”, the “apparent Kd” value under setting [1] turned out to be 11.8 nM and the “apparent Kd” value under setting [2] was found to be 15.1 nM.
For “GCCCAGCCCAGGCCCACGGCAUCACAGGAUAUGCCGAUAACAUGAGGAUCACCCAUGUCAACUCCGCAGAAGGGUGAUAUCGUG”, the “apparent Kd” value is 121 nM under setting [3] and 22.1 nM under setting [4].
Take “GGGUGACAUGAGGAUCACCCAUGUCAGGAUAUGGGCUCGGGCUCGAAAGGGCUCGGGCUCAGAAGGGACUGCCC”: the “apparent Kd” value under setting [1] is 56 nM and the “apparent Kd” value under setting [2] came to 170 nM.
With “UGAGCAUCAGGAUAUAUAUGGCGACCGUGAGGUCGAAGGUUACAUGAGGAUCACCCAUGUAGAAGGGAUGUUCU”, the “apparent Kd” value under setting [1] was found to be 36.6 nM and the “apparent Kd” value under setting [2] came to 147 nM.
The matching figures for “CUUUAGCUAGGAUAUACAUGAGGAUCACCCAUGUUAGCGGUCCAUUGGGCCGCGGGUUGUAGAAGGAGCAUUAA”: 30.8 nM and 56.8 nM.
For the sequence “AAAUAAAGGACUAAGGAUAUAUCGCAUGACACAUGAGGAUCACCCAUGUGGUAACACAGAGGGUGAUAGAAGGUAGUCCACAAACA”, the “apparent Kd” value is 404 nM under setting [3] and 75.8 nM under setting [4].
With “AUAUCUUGUCAAGGAUAUGUUGUAUUGAUCUGAAAACAUGAGGAUCACCCAUGUAUACGGUGGGAACAGAAGGUGAAUGUAGAA”, the “apparent Kd” value reads like this: under setting [1], 532 nM; under setting [2], 674 nM.
Regarding “UUGUUGUGUGGAGGAUAUACACUAAUUGUUAGCGUAGAAGGCCACAUGAGGAUCACCCAUGUCCGGGUUACUGCCUAAGGAGUG”, the “apparent Kd” value under setting [1] came out at 548 nM and the “apparent Kd” value under setting [2] was found to be 99.5 nM.
Turning to “UAGAAGUCAGGAUAUGCAUGGCGGGACUUGCGUCGUGGCGUGCAGAAGGGACAUGAGGAUCACCCAUGUAAAGU”, the “apparent Kd” value came out at 51.5 nM under setting [1] and 55.5 nM under setting [2].
Consider “UGUUGUAUUACAGGAUAUCUAUUAUUUUUAUGUAGAGAAGGGUAUUCACAUGAGGAUCACCCAUGUAUAUACGAGGAAGUUGUG”, for which the “apparent Kd” value runs as follows: under setting [3], 44.1 nM; under setting [4], 45.5 nM.
In the case of “UCACGGGACUGAGGAUAUACAUGAAUUAUUUUUGUAGAAGGCAGAAUGUUAGAUUAUUCACUAUACAUGAGGAUCACCCAUGUU”, the “apparent Kd” value came out at 25.3 nM under setting [1] and 18.2 nM under setting [2].
As for “UGUAAAUUAUUAAGUAAUUAGGCGAAGGAUAUAUAACAUGAGGAUCACCCAUGUACUAAAUUGAAGUAGAAGGUUGAGCAUUUC”, the “apparent Kd” value runs as follows: under setting [3], 16.5 nM; under setting [4], 14.6 nM.
“GGAGACCUCACAGGAUAUGCUGGACUUUGUCCAGCAGAAGGGUGAACAUGAGGAUCACCCAUGUUGGUCUCCAAAAUAUUUAAU”: the “apparent Kd” value by setting is: under setting [3], 882 nM; under setting [4], 108 nM.
For the sequence “AACGUUCGAGGAUAUGUGGCGCUGCACAUGAGGAUCACCCAUGUGAGGACUUGCAGCAUCACAGAAGGUGACCUGC”, the “apparent Kd” value came to 94 nM under setting [1] and 84.6 nM under setting [2].
The matching figures for “UUUAUAUAGUAAGGAUAUGUAUUAUUUUUUUCAACAGAAGGUACUGACAUGAGGAUCACCCAUGUUUUAGUGUGGGCAUGUAGU”: 384 nM and 450 nM.
Turning to “GAAGCACAUGAGGAUCACCCAUGUGAGGAUAUCCGUCUGGUCCGGCCGGACCAGUACCGGAGAAGGCGCGUAAA”, the “apparent Kd” value under setting [1] was 59.1 nM and the “apparent Kd” value under setting [2] is 42 nM.
The matching figures for “GCACGACAUGUAGGAUAUCGAGCGCCGGGCGCUCGAGAAGGACAUGAGGAUCACCCAUGUAUUCUGAGUGACCGAGGUCGUGCA”: 53.9 nM and 557 nM.
For “UUCCUGUCAGGAUAUGACUAGAUGCACGAAAGUGUGUUUACUUAGAAGGGACAUGAGGAUCACCCAUGUAGUCC”, the “apparent Kd” value under setting [1] turned out to be 35.9 nM and the “apparent Kd” value under setting [2] stood at 33.3 nM.
On to “AUGCUAGUGUGAGGAUAUUAACAUGAGGAUCACCCAUGUUGGAAGUACAUGACAUGAGGUACAUUUAAGAAGGUACAUUAGCAU”, for which the “apparent Kd” value is 69 nM under setting [1] and 77.1 nM under setting [2].
For the sequence “UUAAAUCAUGUAGGAUAUGCAUGGCGAAGCUACGCAGAAGGACAUGAGGAUCACCCAUGUGCUAGCGACAGAGAACUGUUGCAA”, the “apparent Kd” value reads like this: under setting [1], 56.9 nM; under setting [2], 311 nM.
Consider “GGAUCGAAUGUCAGGAUAUACCACUGGAUACAGUGGUAGAAGGGACAUGAGGAUCACCCAUGUGUUAUCGAUCC”, for which the “apparent Kd” value runs as follows: under setting [1], 40.4 nM; under setting [2], 114 nM.
Consider “UACUUACGAGGAUAUCGAUUGUGGUACAUGAGGAUCACCCAUGUAUGUGAUAUUGUAUUUCGAGAAGGCGUUCAGU”, for which the “apparent Kd” value is, setting by setting: under setting [1], 25.8 nM; under setting [2], 21.7 nM.
“GCUGCAUAGGCAGGAUAUGCAAUAAUUCGAAUAAAAUUUAACGAAUUAACAUGAGGAUCACCCAUGUAGAAGGGCCUGUGCAGU”: the “apparent Kd” value amounted to 5.49 nM under setting [1] and 4.69 nM under setting [2].
For the sequence “GUGUGUUGCGGGCAGGAUAUGUACUUGAGUACAUGAGGAUCACCCAUGUGCGGGUGUUUCACCCGACAGAAGGGCCUAUCGCGAC”, the “apparent Kd” value reads like this: under setting [3], 977 nM; under setting [4], 309 nM.
The matching figures for “CAAUUGGCACAGAAGGGUGACAUGAGGAUCACCCAUGUAGCGUGGCACUCAGGAGGAACCACGCCACAGGAUAUGUGCGGGCAC”: 65 nM and 76.6 nM.
Take “CUGCCUACAUGAGGAUCACCCAUGUCUGGCGAAAGAGUUCAGUAGGAUAUGAGAUUGGGUAAUCAUCAGAAGGGCUGGCAAAAG”: the “apparent Kd” value under setting [3] was determined as 37.5 nM and the “apparent Kd” value under setting [4] was 14.2 nM.
Consider “GAGAAGUCAGGAUAUGCUGCUCGUCACUUGCGUGAUGAGUAGCAGAAGGGACAUGAGGAUCACCCAUGUAAAGG”, for which the “apparent Kd” value by setting is: under setting [1], 136 nM; under setting [2], 315 nM.
As for “CAGUGCAAUGUAGGAUAUGCUCAGGAUAACUGAGCAGAAGGACAUGAGGAUCACCCAUGUACUAUGAAAGAUAAUAAAGCACUG”, the “apparent Kd” value under setting [1] is 14.1 nM and the “apparent Kd” value under setting [2] is 18.3 nM.
“GCGAUUUUGUAAGGAUAUACUCUGUGAUGAAGAGUAGAAGGUACUUACAUGAGGAUCACCCAUGUUUAACGAGAUACUAAUCGU”: the “apparent Kd” value is, setting by setting: under setting [3], 42.1 nM; under setting [4], 21.2 nM.
The matching figures for “AAUUUUUAACAGAAGGCGUUUAUAGUUAAGUUACGAGGAUAUGUAUUACAUGAGGAUCACCCAUGUUACUAGGGUAGUAUAUAA”: 22.1 nM and 20.7 nM.

The values above are taken from the EternaBench riboswitch data.
